Results taken from ChEMBL document CHEMBL4219195, “Discovery of a quinoline-based phenyl sulfone derivative as an antitrypanosomal agent” (Bioorg Med Chem Lett, 2018).
Active and inactive are the calls of the source. No cut-off for these calls is given here.

How the values were obtained:
[1] = target: Rhodesain (Trypanosoma brucei rhodesiense) (UniProt Q95PM0); assay: Inhibition of Trypanosoma brucei rhodesain expressed in Pichia pastoris at 20 uM using Z-phe-Arg-AMC as substrate preincubated for 1 hr followed by substrate addition by fluorescence assay
Outline: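 Enzyme at 0.8 nM final with compound at 20 μM final, 1 h preincubation in 50 mM sodium acetate pH 5.5 with 2 mM DTT and 0.01% Triton X-100. Z-Phe-Arg-AMC (10 μM) then added. Cleavage rate (RFU/sec) read at 25 °C, ex 355/em 460 nm. E-64 (10 μM) served as 100% inhibition control.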

HepG2 = assay: Cytotoxicity against human HepG2 cells assessed as decrease in cell viability after 72 hrs by MTT assay; format: cell-based; conditions: HepG2, 72 h
Outline: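 HepG2 cells kept in DMEM:F12 with 10% FBS, pen/strep and 0.0125% Tween 80 at 37°C, 5% CO2. Cells trypsinized, seeded at 5 × 10⁵ cells/mL and left ~24 h, then given compounds in DMSO for 72 h. Medium replaced with MTT-containing medium for 1.5 h; formazan dissolved in DMSO; A550. Triplicates. Controls: 10% SDS, podophyllotoxin.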

Trypanosoma brucei [2] = assay: Antitrypanosomal activity against Trypanosoma brucei 427 bloodstream forms assessed as parasitic growth inhibition after 48 hrs by alamar blue assay; format: functional, organism-based; conditions: Trypanosoma brucei, 427, 48 h
Outline: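 Bloodstream forms in supplemented HMI-9 medium (10% FBS, 10% Serum Plus, cysteine, hypoxanthine, β-mercaptoethanol, thymidine, pyruvate, bathocuproinesulfonate, Tween 80), 5 × 10³ cells/well, compound exposure 48 h in DMSO. Alamar blue then added, 4 h at 37°C; fluorescence ex 530/em 590 nm. Triplicates; IC50 from 0.3–50 μM range; suramin positive control.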

Trypanosoma brucei [3] = assay: Antitrypanosomal activity against luciferase expressing Trypanosoma brucei STIB795 bloodstream forms infected in NMRI mouse assessed as parasitic growth inhibition at 50 to 100 mg/kg, ip administered for 4 consecutive days starting at 3 days post infection measured at 24 hrs post dose by live imaging analysis; format: functional, organism-based
Outline: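 Groups of four female mice, each inoculated ip with 1 × 10⁴ bloodstream forms. Groups: control, 50 mg/kg/day and 100 mg/kg/day. Dosing ip in water plus 10% DMSO began 3 days post-infection. Parasitemia followed by live imaging. Moribund mice euthanized once parasitemia was detected.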

[4] = target: Procathepsin L (Homo sapiens) (UniProt P07711); assay: Inhibition of human liver cathepsin L using Z-phe-Arg-AMC as substrate at 0.1 to 125 uM preincubated for 1 hr followed by substrate addition by fluorescence assay
Outline: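 Human liver CatL at 0.58 nM in 400 mM sodium acetate pH 5.5 with 8 mM DTT, 4 mM EDTA and 0.01% Triton X-100. Enzyme and compound preincubated 1 h, then Z-Phe-Arg-AMC (20 μM) added. AMC fluorescence rate read at ex 355/em 460 nm, 25 °C.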

Rhodesain = Rhodesain (Trypanosoma brucei rhodesiense, UniProt Q95PM0); assay: Inhibition of Trypanosoma brucei rhodesain expressed in Pichia pastoris using Z-phe-Arg-AMC as substrate preincubated for 1 hr followed by substrate addition by fluorescence assay
Outline: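 Rhodesain at 0.8 nM final was pre-incubated 1 h with compound at 20 μM final in 50 mM sodium acetate pH 5.5, 2 mM DTT, 0.01% Triton X-100. Then 10 μM Z-Phe-Arg-AMC was added, and cleavage was read as RFU/sec at 25 °C (ex 355/em 460 nm). E-64 (10 μM) defined 100% inhibition.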

[5] = target: Rhodesain (Trypanosoma brucei rhodesiense) (UniProt Q95PM0); assay: Inhibition of Trypanosoma brucei rhodesain expressed in Pichia pastoris assessed as rato of Kinact to Ki using Z-phe-Arg-AMC as substrate preincubated for 1 hr followed by substrate additon by fluorescence assay
Outline: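 Time-dependent inactivation study: rhodesain mixed with inhibitor (0, 0.06, 0.12, 0.24, 0.97, 3.9 μM) in assay buffer (50 mM sodium acetate pH 5.5, 2 mM DTT, 0.01% Triton X-100). Aliquots drawn every 10 min, assayed with 10 μM Z-Phe-Arg-AMC, RFU/sec followed 7 min at 25 °C (ex 355/em 460 nm). Analysed by pseudo-first-order inhibition plots.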

Rhodesain (Trypanosoma brucei rhodesiense), sequence (Q95PM0 1-450): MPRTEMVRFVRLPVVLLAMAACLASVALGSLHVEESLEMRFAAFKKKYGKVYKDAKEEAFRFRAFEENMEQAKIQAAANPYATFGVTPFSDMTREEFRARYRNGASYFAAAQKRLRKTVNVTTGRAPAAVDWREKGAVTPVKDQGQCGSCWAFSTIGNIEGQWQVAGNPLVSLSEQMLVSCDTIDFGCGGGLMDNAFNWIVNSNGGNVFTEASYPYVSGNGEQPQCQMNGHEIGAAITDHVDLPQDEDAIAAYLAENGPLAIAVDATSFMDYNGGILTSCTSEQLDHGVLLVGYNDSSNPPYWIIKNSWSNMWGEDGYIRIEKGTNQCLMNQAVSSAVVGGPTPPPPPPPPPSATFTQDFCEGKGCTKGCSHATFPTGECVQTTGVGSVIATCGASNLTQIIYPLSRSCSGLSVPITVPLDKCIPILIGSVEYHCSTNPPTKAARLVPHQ
Rhodesain, sequence (Q95PM0 whole entry): as the sequence (Q95PM0 1-450) above
Procathepsin L (Homo sapiens), sequence (P07711 114-333 limits assumed): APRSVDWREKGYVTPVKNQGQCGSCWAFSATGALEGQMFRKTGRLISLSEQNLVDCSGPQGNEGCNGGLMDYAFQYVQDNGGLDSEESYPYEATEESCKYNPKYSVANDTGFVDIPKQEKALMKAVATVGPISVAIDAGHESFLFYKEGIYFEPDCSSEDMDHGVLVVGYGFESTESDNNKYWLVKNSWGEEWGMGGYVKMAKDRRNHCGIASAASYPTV

| inhibition [1] | IC50 (Trypanosoma brucei [2]) | Compound | IC50 (HepG2) | Activity (Trypanosoma brucei [3]) | inhibition [4] | IC50 (Rhodesain) | Ratio [5] |
| --- | --- | --- | --- | --- | --- | --- | --- |
| inactive | 4.04 µM | CC1(C)[C@@H]2CC[C@@](C)(C2)[C@@H]1OC(=O)Cc1ccc(OC/C=C/S(=O)(=O)c2ccccc2)cc1 | 11.9 µM |  |  |  |  |
| inactive | 2.01 µM | CC1(C)[C@H]2CC=C(CCOC(=O)Cc3ccc(OC/C=C/S(=O)(=O)c4ccccc4)cc3)[C@@H]1C2 | > 80 µM |  |  |  |  |
| inactive | 3.04 µM | CC1(C)[C@H]2CC=C(CCOC(=O)Cc3ccc(OC/C=C/S(=O)(=O)c4ccccc4)c(Cl)c3)[C@@H]1C2 | > 80 µM |  |  |  |  |
| inactive | 0.76 µM | O=C(Cc1ccc(OC/C=C/S(=O)(=O)c2ccccc2)cc1)Nc1cccc2cccnc12 | > 80 µM | inactive |  |  |  |
| inactive | > 20 µM | CC1=C[C@@H](OC(=O)Cc2ccc(OC/C=C/S(=O)(=O)c3ccccc3)cc2)C2C[C@H]1C2(C)C | > 20 µM |  |  |  |  |
| inactive | > 20 µM | CCCN1CCC(NC(=O)Cc2ccc(OC/C=C/S(=O)(=O)c3ccccc3)cc2)CC1 | > 20 µM |  |  |  |  |
| inactive | 6.04 µM | O=C(Cc1ccc(OC/C=C/S(=O)(=O)c2ccccc2)cc1)Oc1ccc(C2CCCC2)cc1 | > 20 µM |  |  |  |  |
| inactive | 7.03 µM | CC1(C)C2CC=C(CCOC(=O)Cc3ccc(OC/C=C/S(=O)(=O)c4ccccc4)cc3F)C1C2 (configuration not stated) | > 20 µM |  |  |  |  |
| inactive | > 20 µM | O=C(Cc1ccc(OC/C=C/S(=O)(=O)c2ccccc2)cc1)Oc1ccc(C(F)(F)F)cc1 | > 20 µM |  |  |  |  |
|  |  | COc1cc([C@@H]2c3cc4c(cc3[C@H](O)[C@H]3COC(=O)[C@H]23)OCO4)cc(OC)c1OC [PODOFILOX] | 0.008 µM |  |  |  |  |
| inactive | 5.45 µM | C[C@H](NC(=O)Cc1ccc(OC/C=C/S(=O)(=O)c2ccccc2)cc1)c1ccc2ccccc2c1 | > 20 µM |  |  |  |  |
| inactive | 7.16 µM | CC1(C)C2CC[C@]1(C)C(OC(=O)Cc1ccc(OC/C=C/S(=O)(=O)c3ccccc3)cc1)C2 (some centres not stated) | > 20 µM |  |  |  |  |
| inactive | > 20 µM | CC1(C)C2CC=C(COC(=O)Cc3ccc(OC/C=C/S(=O)(=O)c4ccccc4)cc3)C1C2 (configuration not stated) | > 20 µM |  |  |  |  |
| inactive | 5.63 µM | O=C(Cc1ccc(OC/C=C/S(=O)(=O)c2ccccc2)cc1)OC1CCC[C@@H]2CCCC[C@H]12 (some centres not stated) | > 20 µM |  |  |  |  |
|  | 0.004 µM | Cc1ccc(C(=O)Nc2ccc(S(=O)(=O)O)c3cc(S(=O)(=O)O)cc(S(=O)(=O)O)c23)cc1NC(=O)c1cccc(NC(=O)Nc2cccc(C(=O)Nc3cc(C(=O)Nc4ccc(S(=O)(=O)O)c5cc(S(=O)(=O)O)cc(S(=O)(=O)O)c45)ccc3C)c2)c1 [SURAMIN] |  |  |  |  |  |
| inactive | > 20 µM | CC(C)c1ccc(OC(=O)Cc2ccc(OC/C=C/S(=O)(=O)c3ccccc3)cc2)cc1 | > 20 µM |  |  |  |  |
| inactive | > 20 µM | CN1CCC(NC(=O)Cc2ccc(OC/C=C/S(=O)(=O)c3ccccc3)cc2)CC1 | > 20 µM |  |  |  |  |
| inactive | 10.8 µM | CC1(C)C2CC[C@]1(C)C(NC(=O)Cc1ccc(OC/C=C/S(=O)(=O)c3ccccc3)cc1)C2 (some centres not stated) | > 20 µM |  |  |  |  |
| inactive | > 20 µM | CC(C)CCC[C@@H](C)[C@H]1CC[C@H]2[C@@H]3CC[C@H]4C[C@@H](OC(=O)Cc5ccc(OC/C=C/S(=O)(=O)c6ccccc6)cc5)CC[C@]4(C)[C@H]3CC[C@]12C | > 20 µM |  |  |  |  |
| inactive | 11.7 µM | O=C(Cc1ccc(OC/C=C/S(=O)(=O)c2ccccc2)cc1)NC12CC3CC(CC(C3)C1)C2 | > 20 µM |  |  |  |  |
| inactive | 2.18 µM | O=C(Cc1ccc(OC/C=C/S(=O)(=O)c2ccccc2)cc1)Oc1ccc2cc(Br)ccc2c1 | > 80 µM |  |  |  |  |
| inactive | 5.62 µM | C[C@H](OC(=O)Cc1ccc(OC/C=C/S(=O)(=O)c2ccccc2)cc1)c1ccc2ccccc2c1 | > 20 µM |  |  |  |  |
| inactive | 1.47 µM | O=C(Cc1ccc(OC/C=C/S(=O)(=O)c2ccccc2)cc1)Oc1ccc(Cc2ccccc2)cc1 | > 80 µM |  |  |  |  |

| Compound | inhibition [1] | IC50 (Trypanosoma brucei [2]) | IC50 (HepG2) | Activity (Trypanosoma brucei [3]) | inhibition [4] | IC50 (Rhodesain) | Ratio [5] |
| --- | --- | --- | --- | --- | --- | --- | --- |
| O=C(N[C@H](/C=C/S(=O)(=O)c1ccccc1)CCc1ccccc1)c1cccc2cccnc12 | Active | 5.97 µM | > 80 µM |  | inactive | 0.8 µM | 99 M⁻¹ s⁻¹ |
